Measurements as given in ChEMBL document CHEMBL1154352, “Toll-like receptor 7 selective synthetic oligoribonucleotide agonists: synthesis and structure-activity relationship studies” (J Med Chem, 2009).
The source made the active and inactive calls. The calls are words filed in the database; no cut-off is given here.

Tests used:
Splenocyte [1] = assay: Immunomodulatory activity in C57BL/6 mouse splenocytes bearing TLR7 receptor assessed as IL6 release at 100 ug/ml after 24 hrs by ELISA; format: functional, cell-based
Summary of the method: (§1)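 C57BL/6 splenocytes in RPMI 1640 with 10% FBS, penicillin/streptomycin, 2 mM L-glutamine, plated at 5 × 10^6 cells/mL; compounds in PBS added, 37 °C for 24 h. Supernatant IL-12 and IL-6 by ELISA; representative of three independent experiments.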

[2] = biological target: T1, Toll-like receptor 7 (Homo sapiens) (UniProt Q9NYK1); assay: Activation of human TLR7 expressed in HEK293XL assessed as fold induction of NF-kappaB activity at 50 ug/ml after 18 hrs by reporter gene assay relative to control
T1 sequence (whole entry): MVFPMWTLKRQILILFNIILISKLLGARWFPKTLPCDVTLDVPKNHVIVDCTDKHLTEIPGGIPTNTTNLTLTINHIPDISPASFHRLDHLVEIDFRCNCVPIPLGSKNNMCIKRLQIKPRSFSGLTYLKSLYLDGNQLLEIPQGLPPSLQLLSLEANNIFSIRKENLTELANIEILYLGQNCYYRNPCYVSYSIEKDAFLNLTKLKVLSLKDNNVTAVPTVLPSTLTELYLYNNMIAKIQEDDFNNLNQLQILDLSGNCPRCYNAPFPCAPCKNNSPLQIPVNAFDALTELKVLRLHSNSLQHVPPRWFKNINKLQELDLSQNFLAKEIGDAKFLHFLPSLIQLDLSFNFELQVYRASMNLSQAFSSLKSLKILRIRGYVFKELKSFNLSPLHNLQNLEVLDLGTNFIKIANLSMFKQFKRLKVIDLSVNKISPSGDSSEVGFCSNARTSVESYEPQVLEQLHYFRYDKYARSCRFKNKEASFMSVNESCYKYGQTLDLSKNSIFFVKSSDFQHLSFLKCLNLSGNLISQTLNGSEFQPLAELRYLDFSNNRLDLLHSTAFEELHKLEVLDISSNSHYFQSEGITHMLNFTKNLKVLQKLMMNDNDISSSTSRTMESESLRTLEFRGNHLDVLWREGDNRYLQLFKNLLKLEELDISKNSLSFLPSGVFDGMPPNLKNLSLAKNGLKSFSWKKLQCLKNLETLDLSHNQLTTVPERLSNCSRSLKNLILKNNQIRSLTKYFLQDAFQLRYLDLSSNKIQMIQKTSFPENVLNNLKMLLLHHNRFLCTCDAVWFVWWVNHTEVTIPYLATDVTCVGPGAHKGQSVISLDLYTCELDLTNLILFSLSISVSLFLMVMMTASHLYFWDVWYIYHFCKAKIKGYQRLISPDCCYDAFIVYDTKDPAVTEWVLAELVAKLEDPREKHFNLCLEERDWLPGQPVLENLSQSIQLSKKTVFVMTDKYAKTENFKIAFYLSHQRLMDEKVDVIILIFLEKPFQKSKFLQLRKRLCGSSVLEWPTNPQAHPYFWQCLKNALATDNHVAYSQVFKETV
Summary of the method: (§2)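 HEK293 cells stably expressing human TLR7 or TLR8, transiently transfected with SEAP reporter plasmid; medium replaced, SIMRA compounds added, 18 h incubation. Supernatant SEAP measured by QuantiBlue; expressed as fold increase in NF-κB activity over PBS control. Tabulated data at 50 μg/mL, representative of three independent experiments.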

Splenocyte [3] = assay: Immunomodulatory activity in C57BL/6 mouse splenocytes bearing TLR7 receptor assessed as IL12 release at 100 ug/ml after 24 hrs by ELISA; format: functional, cell-based; summary of the method: as §1
[4] = Metabolic stability in human serum assessed as full length product remaining after 10 mins by HPLC; format: ADME, cell-free; conditions: read-out: Stability
Summary of the method: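 About 0.5 A260 units compound in 1% human serum in PBS, 37 °C; aliquot taken at 10 min, analysed by anion-exchange HPLC for percent intact full-length product.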

Homo sapiens = species on record: Homo sapiens; assay: Ratio of human TLR7 activity to human TLR8 activity
Summary of the method: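 TLR7/TLR8 ratio computed from fold NF-κB (SEAP reporter) activation in HEK293 cells stably expressing human TLR7 versus TLR8, compounds at 50 μg/mL, 18 h exposure; representative of three independent experiments.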

[5] = biological target: T2, Toll-like receptor 8 (Homo sapiens) (UniProt Q9NR97); assay: Activation of human TLR8 expressed in HEK293XL assessed as fold induction of NF-kappaB activity at 50 ug/ml after 18 hrs by reporter gene assay relative to control; summary of the method: as §2
T2 sequence (whole entry): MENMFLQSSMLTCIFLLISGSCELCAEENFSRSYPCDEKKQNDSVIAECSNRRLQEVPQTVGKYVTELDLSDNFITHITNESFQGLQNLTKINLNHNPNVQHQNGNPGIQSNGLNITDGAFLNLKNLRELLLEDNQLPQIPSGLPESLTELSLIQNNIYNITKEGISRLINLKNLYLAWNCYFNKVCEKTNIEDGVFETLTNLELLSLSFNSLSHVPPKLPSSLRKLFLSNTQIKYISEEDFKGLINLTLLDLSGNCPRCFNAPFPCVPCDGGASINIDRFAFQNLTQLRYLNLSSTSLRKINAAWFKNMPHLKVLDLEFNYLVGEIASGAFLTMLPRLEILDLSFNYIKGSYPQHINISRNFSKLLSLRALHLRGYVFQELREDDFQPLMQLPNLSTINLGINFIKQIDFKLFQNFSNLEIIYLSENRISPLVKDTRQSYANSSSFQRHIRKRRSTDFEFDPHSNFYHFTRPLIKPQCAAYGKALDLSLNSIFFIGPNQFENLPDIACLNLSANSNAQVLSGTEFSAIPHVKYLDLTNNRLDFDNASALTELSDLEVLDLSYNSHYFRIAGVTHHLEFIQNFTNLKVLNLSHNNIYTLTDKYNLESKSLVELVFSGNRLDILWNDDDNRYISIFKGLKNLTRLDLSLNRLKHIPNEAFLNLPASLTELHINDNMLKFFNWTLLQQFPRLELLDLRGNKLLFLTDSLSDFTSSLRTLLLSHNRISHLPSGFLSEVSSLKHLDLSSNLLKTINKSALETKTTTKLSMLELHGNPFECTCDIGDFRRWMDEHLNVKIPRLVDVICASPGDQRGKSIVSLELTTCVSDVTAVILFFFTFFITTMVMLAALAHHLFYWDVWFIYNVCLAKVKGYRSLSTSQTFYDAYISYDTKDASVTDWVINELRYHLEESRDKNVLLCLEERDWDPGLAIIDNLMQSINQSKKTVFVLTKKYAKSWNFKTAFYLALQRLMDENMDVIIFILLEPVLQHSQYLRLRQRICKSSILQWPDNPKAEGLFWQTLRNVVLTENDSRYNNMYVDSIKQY

Row | Activity (Splenocyte [1]) | fold change (FC) [2] | Activity (Splenocyte [3]) | remaining at 10 min [4] [%] | Ratio (Homo sapiens) | fold change (FC) [5] | Compound
1 | Active | 13.7 | Active | 76 | 19.6 | 0.7 | Nc1ccn([C@@H]2O[C@H](COP(=O)(S)O[C@H]3[C@@H](O)[C@H](n4ccc5c(=O)[nH]c(N)nc54)O[C@@H]3COP(=O)(S)O[C@H]3[C@@H](O)[C@H](n4cnc5c(N)ncnc54)O[C@@H]3COP(=O)(S)O[C@H]3[C@@H](O)[C@H](n4cnc5c(N)ncnc54)O[C@@H]3COP(=O)(S)O[C@H]3[C@@H](O)[C@H](n4ccc5c(=O)[nH]c(N)nc54)O[C@@H]3COP(=O)(S)O[C@H]3[C@@H](O)[C@H](n4ccc(=O)[nH]c4=O)O[C@@H]3COP(=O)(S)O[C@H]3[C@@H](O)[C@H](n4ccc(=O)[nH]c4=O)O[C@@H]3COP(=O)(S)O[C@H]3[C@@H](O)[C@H](n4cnc5c(N)ncnc54)O[C@@H]3COP(=O)(S)O[C@H]3[C@@H](O)[C@H](n4cnc5c(N)ncnc54)O[C@@H]3CO)[C@@H](OP(=O)(S)OC[C@H]3O[C@@H](n4ccc(=O)[nH]c4=O)[C@H](O)[C@@H]3OP(=O)(S)OC[C@H]3O[C@@H](n4ccc5c(=O)[nH]c(N)nc54)[C@H](O)[C@@H]3OP(=O)(S)OCC(O)COP(=O)(S)O[C@H]3[C@@H](O)[C@H](n4ccc5c(=O)[nH]c(N)nc54)O[C@@H]3COP(=O)(S)O[C@H]3[C@@H](O)[C@H](n4ccc(=O)[nH]c4=O)O[C@@H]3COP(=O)(S)O[C@H]3[C@@H](O)[C@H](n4ccc(N)nc4=O)O[C@@H]3COP(=O)(S)O[C@H]3[C@@H](O)[C@H](n4ccc5c(=O)[nH]c(N)nc54)O[C@@H]3COP(=O)(S)O[C@H]3[C@@H](O)[C@H](n4cnc5c(N)ncnc54)O[C@@H]3COP(=O)(S)O[C@H]3[C@@H](O)[C@H](n4cnc5c(N)ncnc54)O[C@@H]3COP(=O)(S)O[C@H]3[C@@H](O)[C@H](n4ccc5c(=O)[nH]c(N)nc54)O[C@@H]3COP(=O)(S)O[C@H]3[C@@H](O)[C@H](n4ccc(=O)[nH]c4=O)O[C@@H]3COP(=O)(S)O[C@H]3[C@@H](O)[C@H](n4ccc(=O)[nH]c4=O)O[C@@H]3COP(=O)(S)O[C@H]3[C@@H](O)[C@H](n4cnc5c(N)ncnc54)O[C@@H]3COP(=O)(S)O[C@H]3[C@@H](O)[C@H](n4cnc5c(N)ncnc54)O[C@@H]3CO)[C@H]2O)c(=O)n1 (some centres not stated)
2 | Active | 6.1 | Active | 63 | 8.7 | 0.7 | Nc1ccn([C@@H]2O[C@H](COP(=O)(S)O[C@H]3[C@@H](O)[C@H](n4ccc(N)nc4=O)O[C@@H]3COP(=O)(S)O[C@H]3[C@@H](O)[C@H](n4cnc5c(N)ncnc54)O[C@@H]3COP(=O)(S)O[C@H]3[C@@H](O)[C@H](n4ccc5c(=O)[nH]c(N)nc54)O[C@@H]3COP(=O)(S)O[C@H]3[C@@H](O)[C@H](n4ccc(=O)[nH]c4=O)O[C@@H]3COP(=O)(S)O[C@H]3[C@@H](O)[C@H](n4ccc(=O)[nH]c4=O)O[C@@H]3COP(=O)(S)O[C@H]3[C@@H](O)[C@H](n4ccc(N)nc4=O)O[C@@H]3COP(=O)(S)O[C@H]3[C@@H](O)[C@H](n4cnc5c(N)ncnc54)O[C@@H]3CO)[C@@H](OP(=O)(S)OC[C@H]3O[C@@H](n4ccc(=O)[nH]c4=O)[C@H](O)[C@@H]3OP(=O)(S)OC[C@H]3O[C@@H](n4ccc5c(=O)[nH]c(N)nc54)[C@H](O)[C@@H]3OP(=O)(S)OC[C@H]3O[C@@H](n4ccc(=O)[nH]c4=O)[C@H](O)[C@@H]3OP(=O)(S)OCC(O)COP(=O)(S)O[C@H]3[C@@H](O)[C@H](n4ccc(=O)[nH]c4=O)O[C@@H]3COP(=O)(S)O[C@H]3[C@@H](O)[C@H](n4ccc5c(=O)[nH]c(N)nc54)O[C@@H]3COP(=O)(S)O[C@H]3[C@@H](O)[C@H](n4ccc(=O)[nH]c4=O)O[C@@H]3COP(=O)(S)O[C@H]3[C@@H](O)[C@H](n4ccc(N)nc4=O)O[C@@H]3COP(=O)(S)O[C@H]3[C@@H](O)[C@H](n4ccc(N)nc4=O)O[C@@H]3COP(=O)(S)O[C@H]3[C@@H](O)[C@H](n4cnc5c(N)ncnc54)O[C@@H]3COP(=O)(S)O[C@H]3[C@@H](O)[C@H](n4ccc5c(=O)[nH]c(N)nc54)O[C@@H]3COP(=O)(S)O[C@H]3[C@@H](O)[C@H](n4ccc(=O)[nH]c4=O)O[C@@H]3COP(=O)(S)O[C@H]3[C@@H](O)[C@H](n4ccc(=O)[nH]c4=O)O[C@@H]3COP(=O)(S)O[C@H]3[C@@H](O)[C@H](n4ccc(N)nc4=O)O[C@@H]3COP(=O)(S)O[C@H]3[C@@H](O)[C@H](n4cnc5c(N)ncnc54)O[C@@H]3CO)[C@H]2O)c(=O)n1 (some centres not stated)
